Measurements published in ChEMBL document CHEMBL3745647, “Design, synthesis and biological evaluation of pyrazolyl-nitroimidazole derivatives as potential EGFR/HER-2 kinase inhibitors” (Bioorg Med Chem Lett, 2016).

Experiments:
[1] = tested on: MCF7; assay: Antiproliferative activity against human MCF7 cells after 12 hrs by MTT assay; type: functional, cell-based; settings: MCF7, 12 h
[2] = Antiproliferative activity against mouse B16F10 cells after 12 hrs by MTT assay; type: functional, cell-based; settings: B16-F10, 12 h
[3] = molecular target: Epidermal growth factor receptor (Homo sapiens, UniProt P00533); assay: Inhibition of His-tagged EGFR cytoplasmic domain (645-1186 aa) (unknown origin) assessed as inhibition of autophosphorylation by TR-fluorometry
[4] = molecular target: Receptor tyrosine-protein kinase erbB-2 (Homo sapiens, UniProt P04626); assay: Inhibition of His-tagged human HER-2 cytoplasmic domain (676-1245 aa) (unknown origin) assessed as inhibition of autophosphorylation by TR-fluorometry
[5] = tested on: HeLa; assay: Antiproliferative activity against human HeLa cells after 12 hrs by MTT assay; type: functional, cell-based
[6] = tested on: HepG2; assay: Antiproliferative activity against human HepG2 cells after 12 hrs by MTT assay; type: functional, cell-based; settings: HepG2, 12 h
[7] = tested on: HeLa; assay: Induction of apoptosis in human HeLa cells assessed as necrotic cells at 1.04 uM after 48 hrs by annexin-V-FITC/PI staining based flow cytometry (reference value: 3.82%); type: functional
How it was run: (§1)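 HeLa cells treated at 0.13, 0.26, 0.52 or 1.04 µM for 48 h, then collected and stained with annexin V-FITC/PI for flow cytometry. Early apoptotic cells are annexin V+/PI− (lower right quadrant) and late apoptotic cells are annexin V+/PI+ (upper right quadrant). Data are mean ± S.E.M. of three independent experiments.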

[8] = tested on: HeLa; assay: Induction of apoptosis in human HeLa cells assessed as late apoptotic cells at 1.04 uM after 48 hrs by annexin-V-FITC/PI staining based flow cytometry (reference value: 8.52%); type: functional; how it was run: as §1
[9] = tested on: HeLa; assay: Induction of apoptosis in human HeLa cells assessed as early apoptotic cells at 0.26 uM after 48 hrs by annexin-V-FITC/PI staining based flow cytometry (reference value: 0.889%); type: functional; how it was run: as §1
[10] = tested on: HeLa; assay: Induction of apoptosis in human HeLa cells assessed as early apoptotic cells at 0.52 uM after 48 hrs by annexin-V-FITC/PI staining based flow cytometry (reference value: 0.889%); type: functional; how it was run: as §1
[11] = tested on: HeLa; assay: Induction of apoptosis in human HeLa cells assessed as viable cells at 0.13 uM after 48 hrs by annexin-V-FITC/PI staining based flow cytometry (reference value: 86.8%); type: functional; settings: read-out: Activity; how it was run: as §1
[12] = tested on: HeLa; assay: Induction of apoptosis in human HeLa cells assessed as viable cells at 0.26 uM after 48 hrs by annexin-V-FITC/PI staining based flow cytometry (reference value: 86.8%); type: functional; settings: read-out: Activity; how it was run: as §1
[13] = tested on: HeLa; assay: Induction of apoptosis in human HeLa cells assessed as late apoptotic cells at 0.26 uM after 48 hrs by annexin-V-FITC/PI staining based flow cytometry (reference value: 8.52%); type: functional; how it was run: as §1
[14] = tested on: HeLa; assay: Induction of apoptosis in human HeLa cells assessed as necrotic cells at 0.13 uM after 48 hrs by annexin-V-FITC/PI staining based flow cytometry (reference value: 3.82%); type: functional; how it was run: as §1
[15] = tested on: HeLa; assay: Induction of apoptosis in human HeLa cells assessed as early apoptotic cells at 1.04 uM after 48 hrs by annexin-V-FITC/PI staining based flow cytometry (reference value: 0.889%); type: functional; how it was run: as §1
[16] = tested on: HeLa; assay: Induction of apoptosis in human HeLa cells assessed as necrotic cells at 0.52 uM after 48 hrs by annexin-V-FITC/PI staining based flow cytometry (reference value: 3.82%); type: functional; how it was run: as §1
[17] = tested on: HeLa; assay: Induction of apoptosis in human HeLa cells assessed as late apoptotic cells at 0.52 uM after 48 hrs by annexin-V-FITC/PI staining based flow cytometry (reference value: 8.52%); type: functional; how it was run: as §1
[18] = tested on: HeLa; assay: Induction of apoptosis in human HeLa cells assessed as late apoptotic cells at 0.13 uM after 48 hrs by annexin-V-FITC/PI staining based flow cytometry (reference value: 8.52%); type: functional; how it was run: as §1
[19] = tested on: HeLa; assay: Induction of apoptosis in human HeLa cells assessed as necrotic cells at 0.26 uM after 48 hrs by annexin-V-FITC/PI staining based flow cytometry (reference value: 3.82%); type: functional; how it was run: as §1
[20] = tested on: HeLa; assay: Induction of apoptosis in human HeLa cells assessed as viable cells at 0.52 uM after 48 hrs by annexin-V-FITC/PI staining based flow cytometry (reference value: 86.8%); type: functional; settings: read-out: Activity; how it was run: as §1
[21] = Cytotoxicity against human HEK293T cells for 24 hrs by MTT assay; type: cell-based, HEK-293T
How it was run: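 293T human kidney epithelial cells exposed to multiple concentrations and viability read by MTT.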

[22] = tested on: HeLa; assay: Induction of apoptosis in human HeLa cells assessed as early apoptotic cells at 0.13 uM after 48 hrs by annexin-V-FITC/PI staining based flow cytometry (reference value: 0.889%); type: functional; how it was run: as §1
[23] = tested on: HeLa; assay: Induction of apoptosis in human HeLa cells assessed as viable cells at 1.04 uM after 48 hrs by annexin-V-FITC/PI staining based flow cytometry (reference value: 86.8%); type: functional; settings: read-out: Activity; how it was run: as §1
[24] = tested on: HeLa; assay: Induction of apoptosis in human HeLa cells after 48 hrs by annexin-V-FITC/PI staining based flow cytometry; type: functional, cell-based; how it was run: as §1

Sequence of Receptor tyrosine-protein kinase erbB-2 (P04626 whole entry, the tested form may be a part): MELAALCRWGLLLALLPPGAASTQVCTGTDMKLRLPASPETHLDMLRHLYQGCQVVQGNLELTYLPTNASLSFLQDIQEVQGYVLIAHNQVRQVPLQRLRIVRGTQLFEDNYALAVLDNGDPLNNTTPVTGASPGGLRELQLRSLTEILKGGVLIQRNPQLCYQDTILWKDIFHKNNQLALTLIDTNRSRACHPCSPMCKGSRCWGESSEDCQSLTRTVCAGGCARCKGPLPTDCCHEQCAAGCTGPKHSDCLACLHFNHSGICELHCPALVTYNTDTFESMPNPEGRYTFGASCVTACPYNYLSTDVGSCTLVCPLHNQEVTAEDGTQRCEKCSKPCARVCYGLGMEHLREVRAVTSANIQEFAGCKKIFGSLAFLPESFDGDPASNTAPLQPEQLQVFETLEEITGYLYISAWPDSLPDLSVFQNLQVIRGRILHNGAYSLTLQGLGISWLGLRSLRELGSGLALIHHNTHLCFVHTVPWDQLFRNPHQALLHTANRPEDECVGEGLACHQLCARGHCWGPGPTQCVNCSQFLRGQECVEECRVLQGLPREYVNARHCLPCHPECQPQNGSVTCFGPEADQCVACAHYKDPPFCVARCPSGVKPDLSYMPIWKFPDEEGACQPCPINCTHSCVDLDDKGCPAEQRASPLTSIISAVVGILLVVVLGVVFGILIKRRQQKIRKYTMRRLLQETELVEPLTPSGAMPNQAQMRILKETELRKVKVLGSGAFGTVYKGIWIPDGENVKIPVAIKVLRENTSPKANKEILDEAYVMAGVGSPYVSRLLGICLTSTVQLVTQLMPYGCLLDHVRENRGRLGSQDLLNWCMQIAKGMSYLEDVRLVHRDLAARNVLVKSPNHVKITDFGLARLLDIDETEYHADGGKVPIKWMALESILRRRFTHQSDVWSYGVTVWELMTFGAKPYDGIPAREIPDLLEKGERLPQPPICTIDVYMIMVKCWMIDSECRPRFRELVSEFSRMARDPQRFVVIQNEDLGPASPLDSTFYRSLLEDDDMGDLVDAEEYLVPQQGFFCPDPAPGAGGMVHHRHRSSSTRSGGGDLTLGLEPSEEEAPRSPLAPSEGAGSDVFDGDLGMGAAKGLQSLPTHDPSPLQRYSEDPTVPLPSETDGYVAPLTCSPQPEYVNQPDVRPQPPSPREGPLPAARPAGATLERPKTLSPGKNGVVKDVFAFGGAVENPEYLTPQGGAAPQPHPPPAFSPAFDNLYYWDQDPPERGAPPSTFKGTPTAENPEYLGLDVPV
Sequence of Epidermal growth factor receptor (P00533 whole entry, the tested form may be a part): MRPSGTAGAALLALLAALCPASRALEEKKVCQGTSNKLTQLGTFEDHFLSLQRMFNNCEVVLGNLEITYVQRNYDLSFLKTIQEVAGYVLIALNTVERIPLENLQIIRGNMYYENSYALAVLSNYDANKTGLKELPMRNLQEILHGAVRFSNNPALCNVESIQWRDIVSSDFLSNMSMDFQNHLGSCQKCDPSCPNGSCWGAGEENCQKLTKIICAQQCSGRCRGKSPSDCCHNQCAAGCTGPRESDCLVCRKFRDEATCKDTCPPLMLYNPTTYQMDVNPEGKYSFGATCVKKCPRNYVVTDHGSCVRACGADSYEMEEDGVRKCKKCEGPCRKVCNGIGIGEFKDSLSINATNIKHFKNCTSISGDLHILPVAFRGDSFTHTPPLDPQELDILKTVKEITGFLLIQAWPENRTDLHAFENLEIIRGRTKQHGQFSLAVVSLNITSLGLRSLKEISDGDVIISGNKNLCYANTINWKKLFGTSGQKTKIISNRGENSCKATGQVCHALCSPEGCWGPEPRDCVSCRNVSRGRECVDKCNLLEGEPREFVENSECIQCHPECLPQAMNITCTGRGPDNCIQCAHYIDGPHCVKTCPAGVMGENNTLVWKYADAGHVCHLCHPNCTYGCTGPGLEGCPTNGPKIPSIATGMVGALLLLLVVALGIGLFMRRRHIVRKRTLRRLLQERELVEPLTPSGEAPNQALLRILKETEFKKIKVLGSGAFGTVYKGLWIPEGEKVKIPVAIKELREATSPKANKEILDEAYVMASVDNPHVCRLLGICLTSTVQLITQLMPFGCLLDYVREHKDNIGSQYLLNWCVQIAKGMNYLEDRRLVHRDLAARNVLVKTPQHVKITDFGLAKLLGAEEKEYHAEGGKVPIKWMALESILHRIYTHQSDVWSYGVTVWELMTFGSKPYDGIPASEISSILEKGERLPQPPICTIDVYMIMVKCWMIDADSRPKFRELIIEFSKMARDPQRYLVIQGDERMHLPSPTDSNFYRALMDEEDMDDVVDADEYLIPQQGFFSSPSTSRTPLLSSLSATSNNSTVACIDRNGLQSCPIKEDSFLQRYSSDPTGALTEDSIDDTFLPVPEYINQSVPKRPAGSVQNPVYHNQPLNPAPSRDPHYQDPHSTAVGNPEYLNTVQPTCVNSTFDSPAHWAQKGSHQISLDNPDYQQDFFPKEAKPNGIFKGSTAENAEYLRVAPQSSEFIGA

| SMILES | IC50 [1] [µM] | IC50 ([3]; read-out: IC50) [µM] | IC50 ([3]; read-out: pIC50 (converted)) [µM] | IC50 [4] [µM] | IC50 [5] [µM] | IC50 [6] [µM] | IC50 [2] [µM] | CC50 at 24 h [21] [µM] | further results |
| --- | --- | --- | --- | --- | --- | --- | --- | --- | --- |
| CCOc1ccc(C2=NN(C(C)=O)C(c3ccc(C(=O)OC(C)Cn4c([N+](=O)[O-])cnc4C)cc3)C2)cc1 (stereo unspecified) | 40.6 | 26.9 | 27 | 18.1 | 47.6 | 38.8 | 46.6 |  |  |
| CC(=O)N1N=C(c2ccc(Br)cc2)CC1c1ccc(C(=O)OC(C)Cn2c([N+](=O)[O-])cnc2C)cc1 (stereo unspecified) | 8.92 | 5.96 | 5.97 | 8.27 | 11.8 | 9.02 | 10.8 |  |  |
| COc1ccc(C2=NN(C(C)=O)C(c3ccc(C(=O)OCCn4c([N+](=O)[O-])cnc4C)cc3)C2)cc1 (stereo unspecified) | 30.2 | 8.54 | 8.55 | 17.3 | 27.9 | 15.8 | 36.2 |  |  |
| CC(=O)N1N=C(c2ccccc2)CC1c1ccc(C(=O)OCCn2c([N+](=O)[O-])cnc2C)cc1 (stereo unspecified) | 58.2 | 9.58 | 9.59 | 14 | 48.8 | 42.2 | 62.7 |  |  |
| CCOc1ccc(C2=NN(C(C)=O)C(c3ccc(C(=O)OCCn4c([N+](=O)[O-])cnc4C)cc3)C2)cc1 (stereo unspecified) | 20.6 | 15.2 | 15.2 | 14.9 | 31.4 | 19.3 | 38.9 |  |  |
| CC(=O)N1N=C(c2ccc(I)cc2)CC1c1ccc(C(=O)OC(C)Cn2c([N+](=O)[O-])cnc2C)cc1 (stereo unspecified) | 9.77 | 10.7 | 10.7 | 12.7 | 25.6 | 9.98 | 19.1 |  |  |
| COc1ccc(C2=NN(C(C)=O)C(c3ccc(C(=O)OC(C)Cn4c([N+](=O)[O-])cnc4C)cc3)C2)cc1 (stereo unspecified) | 28 | 21.3 | 21.3 | 12 | 35.1 | 25.2 | 40.6 |  |  |
| C#Cc1cccc(Nc2ncnc3cc(OCCOC)c(OCCOC)cc23)c1 [ERLOTINIB] |  |  |  |  |  |  |  | 105 |  |
| CC(=O)N1N=C(c2ccc(C)cc2)CC1c1ccc(C(=O)OC(C)Cn2c([N+](=O)[O-])cnc2C)cc1 (stereo unspecified) | 92.1 | 25.6 | 25.6 | 18.9 | 72.1 | 58.1 | > 100 |  |  |
| CC(=O)N1N=C(c2ccc(C)cc2)CC1c1ccc(C(=O)OCCn2c([N+](=O)[O-])cnc2C)cc1 (stereo unspecified) | 70.7 | 10.9 | 10.9 | 13.2 | 76.8 | 50.2 | > 100 |  |  |
| CC(=O)N1N=C(c2ccccc2)CC1c1ccc(C(=O)OC(C)Cn2c([N+](=O)[O-])cnc2C)cc1 (stereo unspecified) | 49.9 | 12.2 | 12.2 | 17 | 45.2 | 43.8 | 68.2 |  |  |
| CC(=O)N1N=C(c2ccc(Cl)cc2)CC1c1ccc(C(=O)OC(C)Cn2c([N+](=O)[O-])cnc2C)cc1 (stereo unspecified) | 8.82 | 9.26 | 9.27 | 9.96 | 15.6 | 12.2 | 22.2 |  |  |

More lines, main results first:

| IC50 [1] [µM] | IC50 ([3]; read-out: IC50) [µM] | IC50 ([3]; read-out: pIC50 (converted)) [µM] | IC50 [4] [µM] | IC50 [5] [µM] | IC50 [6] [µM] | SMILES | IC50 [2] [µM] | CC50 at 24 h [21] [µM] | further results |
| --- | --- | --- | --- | --- | --- | --- | --- | --- | --- |
| 0.96 | 0.26 |  | 0.51 | 0.13 | 0.33 | CC(=O)N1N=C(c2ccc(C(F)(F)F)cc2)CC1c1ccc(C(=O)OCCn2c([N+](=O)[O-])cnc2C)cc1 (stereo unspecified) | 0.19 | 98.9 | Activity [7]: 0.43%; Activity [8]: 26.7%; Activity [9]: 26.7%; Activity [10]: 36.2%; viability at 0.13 µM [11]: 73.9%; viability at 0.26 µM [12]: 50.7%; Activity [13]: 21.9%; Activity [14]: 1.88%; Activity [15]: 54.2%; Activity [16]: 0.988%; Activity [17]: 20.7%; Activity [18]: 20.5%; Activity [19]: 0.688%; viability at 0.52 µM [20]: 42.1%; Activity [22]: 3.72%; viability at 1.04 µM [23]: 18.6%; Activity [24]: Dose-dependent effect |
| 3.33 | 1.45 | 1.45 | 3.53 | 3.78 | 3.62 | CC(=O)N1N=C(c2ccc([N+](=O)[O-])cc2)CC1c1ccc(C(=O)OC(C)Cn2c([N+](=O)[O-])cnc2C)cc1 (stereo unspecified) | 12.2 | 168 |  |
| 1.13 | 0.6 | 0.601 | 2.06 | 0.15 | 1.75 | CC(=O)N1N=C(c2ccc([N+](=O)[O-])cc2)CC1c1ccc(C(=O)OCCn2c([N+](=O)[O-])cnc2C)cc1 (stereo unspecified) | 0.38 | 78.8 |  |
| 1.67 |  |  | 4.07 | 2.45 | 1.89 | CC(=O)N1N=C(c2ccc(F)cc2)CC1c1ccc(C(=O)OCCn2c([N+](=O)[O-])cnc2C)cc1 (stereo unspecified) | 4.19 | 118 |  |
| 5.21 | 6.58 | 6.59 | 8.54 | 7.42 | 8.89 | CC(=O)N1N=C(c2ccc(F)cc2)CC1c1ccc(C(=O)OC(C)Cn2c([N+](=O)[O-])cnc2C)cc1 (stereo unspecified) | 15.5 |  |  |
| 4.85 | 1.26 | 1.26 | 2.75 | 7.53 | 6.28 | CC(=O)N1N=C(c2ccc(I)cc2)CC1c1ccc(C(=O)OCCn2c([N+](=O)[O-])cnc2C)cc1 (stereo unspecified) | 11.8 |  |  |
| 2.18 | 6.67 | 6.68 | 5.62 | 0.42 | 2.21 | CC(=O)N1N=C(c2ccc(C(F)(F)F)cc2)CC1c1ccc(C(=O)OC(C)Cn2c([N+](=O)[O-])cnc2C)cc1 (stereo unspecified) | 5.87 | 92.6 |  |
| 0.47 |  |  |  | 0.12 | 0.27 | CS(=O)(=O)CCNCc1ccc(-c2ccc3ncnc(Nc4ccc(OCc5cccc(F)c5)c(Cl)c4)c3c2)o1 [LAPATINIB] | 0.21 | 123 |  |
| 5.56 | 4.13 | 4.13 | 3.45 | 2.82 | 3.82 | CC(=O)N1N=C(c2ccc(Br)cc2)CC1c1ccc(C(=O)OCCn2c([N+](=O)[O-])cnc2C)cc1 (stereo unspecified) | 13.1 |  |  |
| 2.27 | 7.37 | 7.38 | 4.1 | 4.13 | 3.31 | CC(=O)N1N=C(c2ccc(Cl)cc2)CC1c1ccc(C(=O)OCCn2c([N+](=O)[O-])cnc2C)cc1 (stereo unspecified) | 4.82 | 138 |  |
